High-throughput results as filed in PubChem BioAssay.
PLAP activator = human PLAP activation; P05187; purified PLAP enzyme, luminescent substrate read-out; stronger effect = higher value; activation fold at 20 µM; 96,000 compounds, 1.2% hits; AID 696; in the data active = activation fold above about 2
Ecoli tolC = growth inhibitors of E. coli BW25113 tolC mutant | OD615 | growth inhibition, % at 10 µM (by protocol) | 65,000 compounds, 2.2% hits | AID 573;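 active = growth inhibition at or above a cutoff equal to the mean over every tested compound plus 3 SD, cut at about 60% in these data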;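 note: growth measured after 20 h incubation at 37 °C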
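Material: E. coli BW25113 ΔtolC::kan, tolC deletion mutant strain. Measure: percent growth inhibition. Schedule: 37 °C, 20 h exposure. Doses: single-point testing at 10 µM. Signal: A615 absorbance measurement. Buffer or medium: kanamycin-containing LB broth (50 µg/mL).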
PostGolgi yeast = growth inhibition of a yeast mutant, post-Golgi transport screen. post-Golgi transport phenotypic cell assay. inhibition, % at 10 µM. 98,000 compounds, 0.9% hits;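 note: yeast cells grown in 1536-well plates; yeast grown about 18 h at 30C before absorbance read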
PostGolgi ctrl = inhibits growth of the yeast control strain | inhibition, % at 10 µM | 98,000 compounds, 5% hits | efflux-deficient yeast background strain, growth absorbance A615, 16 h
Ecoli WT expand = blocks growth of wild type E. coli BW25113; OD600 absorbance; growth inhibition, % at 100 µM; 98,000 compounds, 0.15% hits; AID 710;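 active = growth inhibition above about 50% at one test dose, limit read from the data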;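 note: growth measured after 20 h incubation at 37 °C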
HePTP inhibitor = human HePTP phosphatase inhibition; P35236; recombinant HePTP phosphatase activity, OD absorbance; inhibition, % at 20 µM; 110,000 compounds, 0.64% hits; AID 521; in the data active = inhibition above about 50%;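 note: plate controls were vehicle for no effect and reference inhibitor for full effect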
Target sequence (P35236 whole entry, looked up): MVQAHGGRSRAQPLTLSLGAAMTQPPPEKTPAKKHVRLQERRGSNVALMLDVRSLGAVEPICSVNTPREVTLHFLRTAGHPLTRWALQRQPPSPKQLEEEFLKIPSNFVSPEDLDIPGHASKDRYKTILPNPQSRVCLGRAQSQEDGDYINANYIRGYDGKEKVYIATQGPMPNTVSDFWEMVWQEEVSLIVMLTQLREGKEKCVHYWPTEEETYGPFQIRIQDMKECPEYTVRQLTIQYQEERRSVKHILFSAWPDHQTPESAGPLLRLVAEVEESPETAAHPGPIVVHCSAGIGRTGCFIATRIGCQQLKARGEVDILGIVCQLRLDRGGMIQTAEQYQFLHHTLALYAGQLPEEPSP
* = called active by the depositor; . = not tested or not shown. Rows were chosen to be rich in hits. Some 5.4% of all compounds tested hit in one or more screens of this group. Cut-off read from the data, not from the text of the source, unless noted: active = inhibition above about 30%; inactive = the rest.

SMILES | PLAP activator | Ecoli tolC | PostGolgi yeast | PostGolgi ctrl | Ecoli WT expand | HePTP inhibitor
Cc1ccc(-c2cc(C(F)(F)F)n3ncc(C(=O)NCc4cccnc4)c3n2)cc1 | . | . | . | . | . | -6
O=C(Nc1cccc(Cl)c1Cl)C(O)(c1ccccc1)c1ccccc1 | . | . | . | . | . | 0
CCOC(=O)c1ccccc1NC(=O)CSc1nnc(COc2ccccc2C)n1C | 1.5 | 49 | 2 | 38* | -4 | 8
Cc1ccc2cc(CN(Cc3ccc(F)cc3)Cc3nnnn3C3CCCC3)c(=O)[nH]c2c1 | 1.6 | 66* | 1 | 41* | -12 | 4
CC(C)(C)NC(=O)c1ccccc1-c1nc(-c2ccccc2Cl)no1 | 1.5 | 5 | 4 | 30* | 10 | -4
COc1ccccc1-c1nnc(NC(=O)C(C)SC2=NCCS2)s1 (stereo not given) | 1.3 | 11 | 11 | 38* | -9 | 4
O=C(Nc1ncc(Cc2ccccc2)s1)c1cccs1 | 0.9 | 38 | -8 | 25 | 8 | 4
COc1c(Cl)cc(C(=O)Nc2cccc(C(F)(F)F)c2)cc1Cl | . | . | . | . | . | -22
CC1(C(=O)O)CC(=O)N=C2C=CC=CN21 (stereo not given) | . | . | . | . | . | -2
O=S(=O)(Nc1ccc(N2CCCCC2)cc1)c1cccs1 | 1.2 | 14 | -4 | 6 | 10 | 7
Cn1c(NC(=O)c2cccs2)c(-c2cccs2)c(=O)c2ccccc21 | 0.9 | -19 | 4 | 32* | -10 | 0
Clc1ccc(Oc2nnnn2-c2ccccc2)cc1 | 1.1 | . | -3 | 11 | 1 | .
CN(C)c1ccc(C(c2nnnn2CCOC(=O)Nc2ccc(Cl)cc2)N2CCOCC2)cc1 (stereo not given) | 1.8 | -9 | -1 | 34* | 2 | 2
Cc1ccc(Cl)cc1N1CCN(S(=O)(=O)c2ccc3c(c2)oc(=O)n3C)CC1 | 1.4 | 18 | -3 | 37* | -1 | 10
Cc1nnc(NC(=O)CSc2nc(C(C)C)nc3ccccc23)s1 | 0.9 | . | 17 | 11 | -9 | .
COc1ccc(S(=O)(=O)Cc2ccc(C(=O)N3CCN(c4ccc(Cl)cc4)CC3)o2)cc1 | 1.7 | 23 | -1 | 37* | -18 | -1
O=C(COC(=O)c1ccccc1Nc1ccccc1)c1cccc([N+](=O)[O-])c1 | . | . | . | . | . | -10
COc1ccccc1N1CCN(/N=C(/C)c2ccc(Br)cc2)CC1 | . | . | . | . | . | 6
COC(=O)c1ccc(N2CCOCC2)c(F)c1 | 0.9 | . | 19 | 12 | 10 | .
Cc1onc(-c2ccccc2)c1C(=O)Nc1nnc(COc2ccc(Cl)cc2)s1 | 1.7 | 80* | -17 | 24 | -6 | 7
O=C(Nc1nnc(C2CC2)s1)c1cc(-c2ccccc2)nn1-c1ccccc1 | 1.9 | 67* | 39* | 25 | -11 | 4
CCOC(=O)n1c(=O)n(Cc2ccccc2)c2ccccc21 | 0.9 | . | 12 | 12 | 3 | .
CC1CC(C)CN(C(=O)CSc2nnc(-c3ccc(Cl)s3)o2)C1 (stereo not given) | 1.1 | 71* | 7 | 3 | -2 | -12
CCCNC(=O)CCC(=O)Nc1ncc(-c2ccc(C)cc2)n1C | 2.2* | 38 | -9 | 9 | 6 | -4
Cc1ccc(-c2csc(N(CC3CCCO3)C(=O)c3ccco3)n2)cc1 (stereo not given) | . | 67* | . | . | . | -5
SMILES | PLAP activator | Ecoli tolC | PostGolgi yeast | PostGolgi ctrl | Ecoli WT expand | HePTP inhibitor
O=C(N/N=C\c1cc(I)ccc1O)c1ccc(Br)cc1 | . | . | . | . | . | 103*
CCCCOc1ccc(S(=O)(=O)n2c(C)nc3ccccc32)cc1 | 1.1 | 94* | 2 | -10 | 5 | 11
C=CCC1(N(CCc2ccccc2)C(C)=O)CCCCC1 | . | . | . | . | . | -4
O=C(CSc1ccc(F)cc1)N1CCC(c2nc3ccccc3s2)CC1 | 1.3 | . | 5 | 20 | -4 | .
Brc1ccc(CN2CCN(Cc3ccncc3)CC2)cc1 | . | . | . | . | . | -1
COc1cc(C2c3c(n[nH]c3C)C(=O)N2c2ccc(C)cc2)ccc1O (stereo not given) | 2.2* | 5 | -1 | -3 | 5 | 8
c1coc(-c2nnc3sc(Cc4cccs4)nn23)c1 | 0.9 | 9 | 21 | 2 | 9 | 16
C=C(C)Cc1c(C)nc(-c2ccccc2)[nH]c1=O | . | -4 | 3 | 4 | 0 | 7
COC(=O)c1ccc(C(=O)OC)c(NC(=O)COC(=O)CC2CC3CCC2C3)c1 (stereo not given) | 1.4 | . | 1 | 33* | -13 | .
COc1ccc(N/N=C(\C=N\O)C(=O)c2ccc(OC)cc2)cc1 | 0.9 | . | 8 | 35* | -5 | .
O=C(Nc1nc(-c2ccccc2)cs1)C1CCCN(S(=O)(=O)c2ccccc2)C1 (stereo not given) | 1.3 | 39 | 2 | 13 | -14 | 1
Cc1cc(C(=O)Nc2c(C)nn(Cc3c(Cl)cccc3Cl)c2C)no1 | 1.2 | 15 | -8 | 33* | 4 | -4
C=CCNC(=S)NNC(=O)C(CCC(C)C)CC(C)O (stereo not given) | 2.7* | . | 1 | 17 | 0 | .
Cc1ccc2c(c1)c1c(n2CC(O)Cn2nc(C)c(Br)c2C)CCCC1 (stereo not given) | 1.7 | . | 0 | 20 | -10 | .
